“And” between values parts separate entries of the source, which are not always exact repeats. Equal values may be shown once. Read-outs that look alike come from different tables or passages of the source.
Assays:
[1] = test system: T. brucei bloodstream form (BSF) parasites (cell line 90-13, a 427 strain); test: microbe, parasite or virus in culture; format: cell-based, Trypanosoma brucei; settings: for % T. brucei BSF growth inhibition (10 μM): 10 μM compound; for % T. brucei BSF growth inhibition (10 μM) / inhibition at 10 µM: BLD = below level of detection; for T. brucei BSF potency (LD50 ± SEM): 3-day growth, n ≥ 3; for inhibition at 10 µM: Trypanosoma brucei, A-427, read-out: % T. brucei BSF growth inhibition (10 μM), 10 μM compound
IMR-90 human cells = test: Human cell line toxicity testing; format: cell-based
[2] = target: recombinant T. brucei hexokinase 1 (rTbHK1) (Trypanosoma brucei, UniProt Q38C42); test: biochemical; format: biochemical
[3] = target: T1, human HK 4 (human glucokinase, hGlk) (Homo sapiens, UniProt P35557); test: Specificity assay against human glucokinase; format: biochemical; settings: for % hGlk inhibition (10 μM): 10 μM compound, BLD = below level of detection; for inhibition at 10 µM: read-out: % hGlk inhibition (10 μM)
T1 sequence (P35557 1-465): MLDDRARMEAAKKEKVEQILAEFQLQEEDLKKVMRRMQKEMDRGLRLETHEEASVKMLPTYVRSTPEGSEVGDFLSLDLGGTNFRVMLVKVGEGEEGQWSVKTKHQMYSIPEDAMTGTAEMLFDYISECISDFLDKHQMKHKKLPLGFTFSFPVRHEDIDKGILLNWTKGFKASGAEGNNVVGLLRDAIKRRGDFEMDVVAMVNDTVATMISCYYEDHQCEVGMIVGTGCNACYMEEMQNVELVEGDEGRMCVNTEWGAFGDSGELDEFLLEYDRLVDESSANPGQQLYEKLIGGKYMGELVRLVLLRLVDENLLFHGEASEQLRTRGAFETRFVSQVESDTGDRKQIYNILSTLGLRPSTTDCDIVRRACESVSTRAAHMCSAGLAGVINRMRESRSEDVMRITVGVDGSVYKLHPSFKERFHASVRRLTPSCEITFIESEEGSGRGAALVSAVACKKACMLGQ
In short: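 Uses human hexokinase 4 (glucokinase; GenBank BC001890). Activity is read through a coupled reaction in which glucose-6-phosphate dehydrogenase converts the glucose-6-phosphate formed to 6-phosphogluconate. The coincident NADPH formation is followed at 340 nm.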

[4] = read-out: IMR90 toxicity (EC50), IMR-90 cells, 44-46 h
[5] = read-out: rTbHK1 potency (IC50 ± SEM), average of n ≥ 3 experiments
[6] = Homo sapiens, IMR-90, read-out: IMR90 toxicity (EC50)

| Molecule | % T. brucei BSF growth inhibition (10 μM) [1] | T. brucei BSF potency (LD50 ± SEM) [1] | EC50 (IMR-90 human cells; [4]) | IC50 [2, 5] | % hGlk inhibition (10 μM) [3] | EC50 (IMR-90 human cells; [6]) | IC50 [2] | inhibition at 10 µM [3] | inhibition at 10 µM [1] | activity on whole T. brucei BSF parasites (in words) [1] | rTbHK1 enzymatic potency (in words) [2] | aqueous solubility (PBS buffer, pH 7.4) |
| --- | --- | --- | --- | --- | --- | --- | --- | --- | --- | --- | --- | --- |
| CC(C)(C)c1ccc(C(=O)Nc2cc(Cl)c(-c3ccoc3)cc2C(=O)O)cc1 [Compound 4x] | 73.7 ± 3.7% | 4.2 ± 0.4 µM | > 25 µM | 0.51 ± 0.06 µM | 3.1 ± 2.8% |  |  |  |  |  |  |  |
| CCc1cc(C(=O)O)c(NC(=O)c2ccc(C(C)(C)C)cc2)cc1Cl [Compound 4d, 2-(4-tert-Butylbenzamido)-4-chloro-5-ethylbenzoic acid] | BLD |  |  |  |  | > 25 µM | 7.4 ± 0.15 µM | 0.7 ± 1.4% |  |  |  |  |
| CC(C)(C)c1ccc(C(=O)Nc2cc(Cl)c(-c3cccc(Cl)c3)cc2C(=O)O)cc1 [Compound 4q] |  |  |  |  |  | > 25 µM | 2.7 ± 0.05 µM | 30.9 ± 3.5% | 90.7 ± 1.8% |  |  |  |
| Cn1nnc(-c2cc(C(=O)O)c(NC(=O)c3ccc(C(C)(C)C)cc3)cc2Cl)n1 [Compound 4ff] | BLD |  | > 25 µM | > 10 µM | 14.0 ± 4.1% |  |  |  |  | failed to inhibit BSF parasite growth | lacked enzymatic potency |  |
| COc1ccc(-c2cc(C(=O)O)c(NC(=O)c3ccc(C(C)(C)C)cc3)cc2Cl)cc1 [Compound 4i] | 82.5 ± 7.1% | 3.1 ± 0.2 µM | > 25 µM | 1.72 ± 0.09 µM | 22.2 ± 1.6% |  |  |  |  |  |  |  |
| Cc1ccc(-c2cc(C(=O)O)c(NC(=O)c3ccc(C(C)(C)C)cc3)cc2Cl)cc1 [Compound 4g] | 81.4 ± 5.6% | 3.2 ± 1.6 µM | > 25 µM | 2.78 ± 0.03 µM | 15.7 ± 3.0% |  |  |  |  |  |  |  |
| CC(C)(C)c1ccc(C(=O)Nc2cc(Cl)c(-n3cccc3)cc2C(=O)O)cc1 [Compound 4aa] | 73.6 ± 1.0% | 6.9 ± 2.1 µM | > 25 µM | 3 ± 0.2 µM | 15.8 ± 3.0% |  |  |  |  |  |  |  |
| CC(C)(C)c1ccc(C(=O)Nc2cc(Cl)c(-c3ccc[nH]3)cc2C(=O)O)cc1 [Compound 4bb] |  |  |  |  |  | > 25 µM | 0.5 ± 0.05 µM | 6.1 ± 0.1% | 57 ± 7.1% |  |  |  |
| CC(C)(C)c1ccc(C(=O)Nc2cc(Cl)c(-c3ccco3)cc2C(=O)O)cc1 [Compound 4w] |  |  |  |  |  | > 25 µM | 0.42 ± 0.02 µM | 10.4 ± 2.1% | 59 ± 8.2% |  |  |  |
| CC(C)(C)c1ccc(C(=O)Nc2cc(Cl)c(-n3cccn3)cc2C(=O)O)cc1 [Compound 4cc] | 22.5 ± 12.3% | > 10.0 µM | > 25 µM | 2.8 ± 0.2 µM | 8.7 ± 4.4% |  |  |  |  |  |  |  |
| Cc1cc(C(=O)O)c(NC(=O)c2ccc(C(C)(C)C)cc2)cc1Cl [Compound 4c, 2-(4-tert-Butylbenzamido)-4-chloro-5-methylbenzoic acid] |  |  |  |  |  | > 25 µM | 2.7 ± 0.18 µM | 12.5 ± 4.8% | 97.5 ± 0.6% |  |  |  |
| CC(C)(C)c1ccc(C(=O)Nc2cc(Cl)c(-c3ccc(C(=O)O)cc3)cc2C(=O)O)cc1 [Compound 4r] | 51.0 ± 14.3% |  | > 25 µM | 3.5 ± 0.33 µM | 3.5 ± 7.1% |  |  |  |  |  |  |  |
| CC(C)(C)c1ccc(C(=O)Nc2cc(Cl)c(-c3ccncc3)cc2C(=O)O)cc1 [Compound 4s] | 99.7 ± 1.4% | 3.5 ± 0.6 µM | > 25 µM | > 10 µM | 15.1 ± 3.2% |  |  |  |  |  |  |  |
| CC(C)(C)c1ccc(C(=O)Nc2cc(Cl)c(-c3ccc(F)cc3)cc2C(=O)O)cc1 [Compound 4n] | 76.7 ± 10.4% | 3.1 ± 0.7 µM | > 25 µM | 2.44 ± 0.08 µM | 15.1 ± 2.6% |  |  |  |  |  |  |  |
| CC(C)(C)c1ccc(C(=O)Nc2cc(Cl)c(-c3ccccc3F)cc2C(=O)O)cc1 [Compound 4p] | 92.8 ± 2.0% | 5.2 ± 0.9 µM | > 25 µM | 2.08 ± 0.07 µM | 24.5 ± 2.5% |  |  |  |  |  |  |  |
| CC(C)(C)c1ccc(C(=O)Nc2cc(Cl)c(-c3cccc(F)c3)cc2C(=O)O)cc1 [Compound 4o] | 93.7 ± 2.6% | 1.8 ± 0.3 µM | > 25 µM | 4.6 ± 0.32 µM | 16.1 ± 8.7% |  |  |  |  |  |  |  |
| CC(C)(C)c1ccc(C(=O)Nc2cc(Cl)c(-c3ccc4c(c3)OCCO4)cc2C(=O)O)cc1 [Compound 4y] |  |  |  |  |  | > 25 µM | 0.6 ± 0.09 µM | 26.6 ± 0.4% | 98 ± 1.2% |  |  |  |
| CN(C)c1cccc(-c2cc(C(=O)O)c(NC(=O)c3ccc(C(C)(C)C)cc3)cc2Cl)c1 [Compound 4m] |  |  |  |  |  | > 25 µM | 4 ± 0.32 µM | 43.7 ± 4.1% | 82.8 ± 0.2% |  |  |  |
| CC(C)(C)c1ccc(C(=O)Nc2cc(Cl)c(-c3cccs3)cc2C(=O)O)cc1 [Compound 4u] |  |  |  |  |  | > 25 µM | 0.47 ± 0.15 µM | 12.5 ± 1.3% | 69.1 ± 5.8% |  |  |  |
| 4-methoxybenzamidochlorobenzoic acid [Compound 1] |  |  | > 25 µM | 9.1 µM |  |  |  |  |  | no appreciable activity |  | > 274.3 μM |
| CC(C)(C)c1ccc(C(=O)Nc2cc(Cl)c(-n3ccnc3)cc2C(=O)O)cc1 [Compound 4dd] | 16.4 ± 13.3% |  | > 25 µM | > 10 µM | 1.7 ± 3.2% |  |  |  |  |  |  |  |
| Cc1ccccc1-c1cc(C(=O)O)c(NC(=O)c2ccc(C(C)(C)C)cc2)cc1Cl [Compound 4h] | 65.2 ± 0.2% |  | > 25 µM |  | 16.6 ± 2.3% |  |  |  |  |  |  |  |
| CC(C)(C)c1ccc(C(=O)Nc2cc(Cl)c(C3CC3)cc2C(=O)O)cc1 [Compound 4e] | 43.4 ± 16.8% |  | > 25 µM | 6.7 ± 0.38 µM | BLD |  |  |  |  |  |  |  |
| CC(C)(C)c1ccc(C(=O)Nc2cc(Cl)c(-c3nnn[nH]3)cc2C(=O)O)cc1 [Compound 4ee] | BLD |  |  |  |  | > 25 µM | 0.14 ± 0.002 µM | 1.6 ± 0.5% |  |  |  |  |
| CC(C)(C)c1ccc(C(=O)Nc2cc(Cl)c(-c3cccnc3)cc2C(=O)O)cc1 [Compound 4t] | 57.7 ± 14.2% |  | > 25 µM |  | 16.7 ± 1.2% |  |  |  |  |  |  |  |
| CC(C)(C)c1ccc(C(=O)Nc2cc(Cl)c(-c3ccc4c(c3)OCO4)cc2C(=O)O)cc1 [Compound 4z] | 89.8 ± 1.1% | 3.0 ± 0.3 µM | > 25 µM | 3.9 ± 0.1 µM | 23.9 ± 2.5% |  |  |  |  |  |  |  |
| CN(C)c1ccc(-c2cc(C(=O)O)c(NC(=O)c3ccc(C(C)(C)C)cc3)cc2Cl)cc1 [Compound 4l] | 58.0 ± 4.0% | 6.0 ± 0.2 µM | > 25 µM | > 10 µM | 27.8 ± 1.7% |  |  |  |  |  |  |  |
| CC(C)(C)c1ccc(C(=O)Nc2cc(Cl)c(-c3ccsc3)cc2C(=O)O)cc1 [Compound 4v] |  |  |  |  |  | > 25 µM | 0.33 ± 0.03 µM | 24.8 ± 1% | 68.5 ± 2.1% |  |  |  |
| COc1ccccc1-c1cc(C(=O)O)c(NC(=O)c2ccc(C(C)(C)C)cc2)cc1Cl [Compound 4k] | 90.7 ± 0.9% | 2.0 ± 0.2 µM | > 25 µM | 4.6 ± 0.32 µM | 18.8 ± 2.4% |  |  |  |  |  |  |  |
| COc1cccc(-c2cc(C(=O)O)c(NC(=O)c3ccc(C(C)(C)C)cc3)cc2Cl)c1 [Compound 4j] | 92.2 ± 2.9% | 1.5 µM and 1.5 ± 0.3 µM | > 25 µM | 0.88 ± 0.01 µM | 13.8 ± 1.9% |  |  |  |  |  |  |  |

— article PMC5808564 (ChemMedChem, 2017)
